These results are taken from ChEMBL document CHEMBL1122794, “[(Arylcarbonyl)oxy]propanolamines. 1. Novel beta-blockers with ultrashort duration of action” (J Med Chem, 1984).

A short description of data set [1]: T1/2 in canine blood. Conditions: dog. It is filed as ADME, […], Canis lupus familiaris. The procedure, abridged: (§1)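 1 mL of solution containing 50 µg of compound was added to 1 mL of dog or human whole blood, or to 1 mL of 33% (w/v) canine liver homogenate. They were assayed by HPLC on a phenyl column with 60% acetonitrile/40% 0.05 M sodium phosphate (pH 6.6) and UV detection. Half-life was read graphically from concentration versus time.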

A short description of data set [2]: t1/2 in canine liver. Conditions: dog. In kind it is ADME, Canis lupus familiaris.
Data set [3] deals with T1, Adrenergic receptor beta (Homo sapiens, UniProt P08588+P07550+P13945). The data set is described as follows: In Vitro inhibition of the beta adrenergic receptor in guinea pig atria. In kind it is tissue-based, Cavia porcellus. Conditions: target entry is the homologue from another species.
Data set [4] has as its target T1, Adrenergic receptor beta. The data set is described as follows: In vitro blocking of beta adrenergic receptor in guinea pig trachea. It is filed as tissue-based, Cavia porcellus. The note with it: target entry is the homologue from another species.
The species named for data set [5] is Canis familiaris. Kind of data set: Percent inhibition of isoproterenol induced tachycardia at a dose of 1 microg (3-h infusion period). It is filed as functional, Canis lupus familiaris.
The species named for data set [6] is Canis familiaris. Kind of data set: Time taken for 80% recovery at a dose of 1 microg (3-h infusion period). In kind it is functional, organism-based. The note with it: Canis lupus familiaris.
Data set [7] in a line: Selectivity determined by expression 10[pA2(atria) - pA2 (trachea)] in guinea pig. In kind it is functional, Cavia porcellus.
Data set [8] is filed under the species Canis familiaris. Kind of data set: Percent inhibition of isoproterenol induced tachycardia at a dose of 57/122 microg (3-h infusion period). It is filed as functional, Canis lupus familiaris.
For data set [9], the species on record is Canis familiaris. The data set is described as follows: Time taken for 80% recovery at a dose of 57/122 microg (3-h infusion period). It is filed as functional, organism-based. The note with it: Canis lupus familiaris.
Data set [10] is described as follows: Time in which 1/2 of the initial amount disappeared in human blood. It is filed as ADME, organism-based. In a few lines: as §1
For data set [11], the species on record is Canis familiaris. Kind of data set: Percent inhibition of isoproterenol induced tachycardia at a dose of 36 microg (3-h infusion period). In kind it is functional, Canis lupus familiaris.
The species entered for data set [12] is Canis familiaris. The data set is described as follows: Time taken for 80% recovery at a dose of 36 microg (3-h infusion period). In kind it is functional, organism-based. Conditions: Canis lupus familiaris.
The species named for data set [13] is Canis familiaris. Kind of data set: Time taken for 80% recovery at a dose of 182 microg (3-h infusion period). Conditions: Canis lupus familiaris. It is filed as functional, organism-based.
The species entered for data set [14] is Canis familiaris. The data set is described as follows: Percent inhibition of isoproterenol induced tachycardia at a dose of 182 microg (3-h infusion period). It is filed as functional, Canis lupus familiaris.
Data set [15] can be described thus: Time in which 1/2 of the initial amount disappeared in human blood. It is filed as ADME, organism-based. The procedure, abridged: as §1
The species entered for data set [16] is Canis familiaris. The data set is described as follows: Time taken for 80% recovery at a dose of 128 microg (3-h infusion period) / 85 kg min (40-min infusion model). The note with it: Canis lupus familiaris. In kind it is functional, organism-based.
Data set [17] is filed under the species Canis familiaris. Kind of data set: Percent inhibition of isoproterenol induced tachycardia at a dose of 128 microg (3-h infusion period) / 85 kg min (40-min infusion model). In kind it is functional, Canis lupus familiaris.

For the molecule `CC(C)(CNC(N)=O)NCC(O)COC(=O)c1ccccc1F` (centres undefined) [FLESTOLOL], the half-life in data set [1] stood at 15 min; in data set [2], 2.5 min. The values for the pA2 in data set [3] and in data set [4] were 8.1 and 8.4, respectively. The molecule further returned an Inhibition in [5] of 49%. Moreover, the Recovery time in [6] came out at 21 min. The molecule also showed a Selectivity in data set [7] of -2.
For `CC(C)(CNS(=O)(=O)c1ccccc1)NCC(O)COC(=O)c1ccccc1F.O=C(O)C(=O)O` (centres undefined), the half-life in data set [1] came out at 15 min. Also, the pA2 in [3] was determined as 7; in data set [4] it was 7.9. In addition, the Inhibition in data set [8] was determined as 43%. In addition, in [9], the Recovery time came to 6 min. Moreover, in data set [7], the Selectivity worked out at 1.
Take `CC(C)(C)NCC(O)COC(=O)c1ccc(F)cc1` (centres undefined): the half-life came to 16 min in data set [1], 66 min in [2] and 11.5 min in [10]. For the same molecule, the figures for the pA2 in [3] and in data set [4] were 7.3 and 8, respectively. The molecule also registered a Selectivity in data set [7] of -5.
As to `CCOC(=O)NCC(C)(C)NCC(O)COC(=O)c1ccccc1F` (centres undefined), the half-life stood at 8 min in data set [1] and 1 min in data set [2]. Moreover, the figures for the pA2 in data set [3] and in data set [4] were 7.1 and 7, respectively. Further, in data set [11], the Inhibition amounted to 49%. In data set [12], this molecule gave a Recovery time of 8 min. The molecule also yielded a Selectivity in data set [7] of 1.
Turning to `CC(C)NCC(O)COC(=O)c1ccc2ccccc2c1` (centres undefined), the pA2 is reported as 6.4 in [3] and 6.6 in [4]. Moreover, the Recovery time in data set [13] was greater than 60 min. Besides, the Inhibition in [14] is given as 54%. In data set [7], the Selectivity is reported as -2.
With `CC(C)NCC(O)COC(=O)c1ccccc1` (centres undefined), the figures for the half-life in data set [1], in data set [2] and in data set [15] were 6.8 min, 8 min and 2.3 min, respectively. The pA2 in data set [3] turned out to be 6.3; in [4], 7.2. In [16], this molecule displayed a Recovery time of 26 min. In [17], the Inhibition is recorded as 63%. Moreover, in data set [7], the Selectivity is recorded as -7.
